Source: ChEMBL document CHEMBL4028903 (J Med Chem, 2017)
≈ marks a conversion by molar mass, not a printed value. Calls of active or inactive are those of the source. The rule behind the calls is not given here.

Columns and labels:
[1] = target: T1, G-protein coupled bile acid receptor 1 (Mus musculus, UniProt Q80SS6); assay: Agonist activity at mouse TGR5
T1 sequence (Q80SS6 whole entry): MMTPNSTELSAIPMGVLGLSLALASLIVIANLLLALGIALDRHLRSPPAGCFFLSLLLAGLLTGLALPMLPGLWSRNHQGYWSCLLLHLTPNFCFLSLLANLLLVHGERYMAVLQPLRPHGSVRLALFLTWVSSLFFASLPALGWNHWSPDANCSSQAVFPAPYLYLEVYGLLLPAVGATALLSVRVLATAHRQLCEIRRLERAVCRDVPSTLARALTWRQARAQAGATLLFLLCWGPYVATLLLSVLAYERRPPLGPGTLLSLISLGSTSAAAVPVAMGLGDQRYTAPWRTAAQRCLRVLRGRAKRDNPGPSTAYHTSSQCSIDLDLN

[2] = AUC in rat at 10 mg/kg, po administered via gavage by LC-MS/MS analysis; format: ADME, organism-based; details: in vivo
Method in brief: (§1)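 Rats were dosed IV as a solution in 75% PEG300:25% D5W, or orally as a suspension in 0.5% methylcellulose, 0.5% Tween80 and 99% water.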

Bile acid receptor [3] = target: T2, Bile acid receptor (Homo sapiens, UniProt Q96RI1); assay: Agonist activity at recombinant human GST-tagged FXR ligand binding domain (193 to 472 residues) expressed in baculovirus infected insect cells assessed as induction of interaction with biotin labelled SRC-1 after 1 hr by HTRF assay
T2 sequence (Q96RI1 whole entry): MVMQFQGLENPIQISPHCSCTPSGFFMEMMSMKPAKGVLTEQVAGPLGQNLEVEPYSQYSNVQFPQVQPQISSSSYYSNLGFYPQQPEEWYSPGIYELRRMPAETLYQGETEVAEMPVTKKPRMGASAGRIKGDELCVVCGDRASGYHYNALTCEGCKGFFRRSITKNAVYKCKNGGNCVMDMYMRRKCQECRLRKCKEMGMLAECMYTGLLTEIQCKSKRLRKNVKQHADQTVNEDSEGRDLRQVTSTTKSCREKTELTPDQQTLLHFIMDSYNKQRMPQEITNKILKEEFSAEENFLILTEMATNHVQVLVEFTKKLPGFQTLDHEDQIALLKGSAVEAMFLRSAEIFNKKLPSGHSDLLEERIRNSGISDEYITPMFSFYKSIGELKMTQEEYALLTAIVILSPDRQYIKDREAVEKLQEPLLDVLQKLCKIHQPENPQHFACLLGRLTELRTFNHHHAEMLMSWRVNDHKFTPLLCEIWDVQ

[4] = Volume of distribution at steady state in rat at 3 mg/kg, iv by LC-MS/MS analysis; format: ADME, organism-based; details: in vivo, read-out: Vdss; method in brief: as §1
[5] = Extraction ratio in human liver microsomes; format: ADME, microsome; details: read-out: ERH
[6] = Solubility of the compound in fasted state simulated intestinal fluid at pH 6.8; format: physicochemical
[7] = Oral bioavailability in rat at 10 mg/kg administered via gavage by LC-MS/MS analysis; format: ADME, organism-based; details: in vivo; method in brief: as §1
[8] = Extraction ratio in rat liver microsomes; format: ADME, microsome; details: read-out: ERH
[9] = Clearance in rat at 3 mg/kg, iv by LC-MS/MS analysis; format: ADME, organism-based; details: in vivo; method in brief: as §1
[10] = Terminal half life in rat at 3 mg/kg, iv by LC-MS/MS analysis; format: ADME, organism-based; details: in vivo, read-out: beta t1/2 (converted); method in brief: as §1
Bile acid receptor [11] = target: T2, Bile acid receptor; assay: Agonist activity at human FXR expressed in HEK293T cells assessed as BSEP promoter driven cellular transcriptional activity after 24 hrs by luciferase reporter gene assay; format: cell-based, HEK-293T
[12] = Cmax in rat at 10 mg/kg, po administered via gavage by LC-MS/MS analysis; format: ADME, organism-based; set-up: dose 10 mg/kg, route oral; details: in vivo; method in brief: as §1
[13] = Dissociation constant, pKa of compound; format: physicochemical
[14] = target: T3, G-protein coupled bile acid receptor 1 (Homo sapiens, UniProt Q8TDU6); assay: Agonist activity at human TGR5
T3 sequence (Q8TDU6 whole entry): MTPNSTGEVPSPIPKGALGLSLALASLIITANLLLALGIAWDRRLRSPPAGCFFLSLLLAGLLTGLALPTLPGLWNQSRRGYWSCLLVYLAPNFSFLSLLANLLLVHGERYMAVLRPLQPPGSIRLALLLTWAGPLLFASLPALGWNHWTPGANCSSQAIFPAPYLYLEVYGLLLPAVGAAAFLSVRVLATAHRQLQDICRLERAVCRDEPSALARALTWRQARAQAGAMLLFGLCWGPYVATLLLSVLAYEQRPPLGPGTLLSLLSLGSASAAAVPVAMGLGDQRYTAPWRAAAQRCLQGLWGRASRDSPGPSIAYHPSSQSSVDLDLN

[15] = target: T3, G-protein coupled bile acid receptor 1; assay: Agonist activity at human TGR5 relative to control; details: read-out: Efficacy
Rattus norvegicus [16] = assay: In vivo agonist activity at FXR in po dosed Sprague-Dawley rat assessed as induction of BSEP mRNA level in liver administered as single dose after 7 hrs post dose by qPCR analysis; format: functional, organism-based
Rattus norvegicus [17] = assay: In vivo agonist activity at FXR in Sprague-Dawley rat assessed as induction of SHP mRNA level in ileum at 0.3 mg/kg, po administered as single dose after 7 hrs post dose by qPCR analysis; format: functional, organism-based
Rattus norvegicus [18] = assay: In vivo agonist activity at FXR in Sprague-Dawley rat assessed as induction of SHP mRNA level in liver at 1 mg/kg, po administered as single dose after 7 hrs post dose by qPCR analysis relative to control; format: functional
Rattus norvegicus [19] = assay: In vivo agonist activity at FXR in Sprague-Dawley rat assessed as induction of FGF15 mRNA level in ileum at 0.3 mg/kg, po administered as single dose after 7 hrs post dose by qPCR analysis; format: functional, organism-based
Rattus norvegicus [20] = assay: In vivo agonist activity at FXR in po dosed Sprague-Dawley rat assessed as induction of SHP mRNA level in liver administered as single dose after 7 hrs post dose by qPCR analysis; format: functional, organism-based
Rattus norvegicus [21] = assay: In vivo agonist activity at FXR in po dosed Sprague-Dawley rat assessed as induction of BSEP mRNA level in liver administered as single dose measured 7 hrs post dose by qPCR analysis
Rattus norvegicus [22] = assay: In vivo agonist activity at FXR in po dosed Sprague-Dawley rat assessed as induction of SHP mRNA level in ileum administered as single dose measured 7 hrs post dose by qPCR analysis; format: functional, organism-based

Row | Compound | AUC [2] [µM·h] | EC50 (Bile acid receptor [3]) [nM] | Vd [4] [L/kg] | hepatic extraction ratio [5] | solubility [6] [µM] | bioavailability [7] [%] | hepatic extraction ratio [8] | clearance [9] [mL/min/kg] | half-life [10] [h] | EC50 (Bile acid receptor [11]) [nM] | Cmax [12] [nM] | pKa [13] | further results
1 | CC[C@H]1[C@@H](O)[C@@H]2[C@H](CC[C@]3(C)[C@@H]([C@H](C)CCC(=O)O)CC[C@@H]23)[C@@]2(C)CC[C@@H](O)C[C@@H]12 [OBETICHOLIC ACID] |  |  |  |  |  |  |  |  |  |  |  |  | EC50 [1]: 5740 nM
2 | O=C(O)c1ccc2nc(N3CCC(OCc4c(-c5c(Cl)cccc5Cl)noc4C4CC4)CC3)sc2c1 | 0.39 | 8.3 | 0.55 | 0.81 | 61 (≈ 33.2 µg/mL) | 6 | 0.58 | 50 | 0.34 | 9.5 | 44 |  | 
3 | Cc1cc(C(=O)O)cc2sc(N3C4CCC3CC(OCc3c(-c5ccccc5OC(F)(F)F)noc3C3CC3)C4)nc12 (stereo not given) | 0.832 | 0.49 | 0.84 | < 0.21 | < 10 | 3 | < 0.18 | 14 | 1 | 0.82 | 86 | 5.5 | 
4 | O=C(O)c1ccc2nc(N3C4CCC3CC(OCc3c(-c5ccccc5OC(F)(F)F)noc3C3CC3)C4)sc2c1 (stereo not given) | 1.92 | 0.54 | 1.1 | < 0.2 | 110 (≈ 64.4 µg/mL) | 11 | 0.51 | 17 | 1 | 0.69 | 173 | 5.1 | 
5 | O=C(O)c1cc(F)c2nc(N3C4CCC3CC(OCc3c(-c5ccccc5OC(F)F)noc3C3CC3)C4)sc2c1 (stereo not given) | 3.45 | 0.27 | 0.7 | 0.61 | 750 (≈ 439 µg/mL) | 14 | 0.4 | 11 | 3.7 | 0.8 | 2120 | 4 | 
6 | O=C(O)c1ccc2nc(N3CCC(OCc4c(-c5ccccc5C(F)(F)F)noc4C4CC4)CC3)sc2c1 |  | 66 |  | 0.38 | 131 (≈ 71.2 µg/mL) |  | 0.5 |  |  | 70 |  |  | 
7 | CC[C@H]1[C@@H](O)[C@H]2[C@@H]3CC[C@H]([C@H](C)CCC(=O)NCCS(=O)(=O)O)C3(C)CC[C@@H]2[C@@]2(C)CC[C@@H](O)C[C@@H]12 (single isomer, unassigned) |  |  |  |  |  |  |  |  |  |  |  |  | EC50 [1]: 906 nM; EC50 [14]: 205 nM; Emax [15]: 102%
8 | CC[C@H]1[C@@H](O)[C@H]2[C@@H]3CC[C@H]([C@H](C)CCC(=O)NCC(=O)O)C3(C)CC[C@@H]2[C@@]2(C)CC[C@@H](O)C[C@@H]12 (single isomer, unassigned) |  |  |  |  |  |  |  |  |  |  |  |  | EC50 [1]: 637 nM; EC50 [14]: 315 nM; Emax [15]: 101%
9 | O=C(O)c1cc(F)c2nc(N3C4CCC3CC(OCc3c(-c5ccccc5C(F)(F)F)noc3C3CC3)C4)sc2c1 (stereo not given) | 3.64 | 0.46 | 0.6 | 0.36 | 510 (≈ 300 µg/mL) | 14 | 0.19 | 11 | 1.8 | 0.54 | 2110 | 4 | Activity (Rattus norvegicus [16]): Dose-dependent effect; Activity (Rattus norvegicus [17]): Active; fold change (FC) (Rattus norvegicus [18]): 6; Activity (Rattus norvegicus [19]): Active; Activity (Rattus norvegicus [20]): Dose-dependent effect; Activity (Rattus norvegicus [21]): Dose-dependent effect; Activity (Rattus norvegicus [22]): Dose-dependent effect
10 | COc1cc(C(=O)O)cc2sc(N3C4CCC3CC(OCc3c(-c5ccccc5OC(F)(F)F)noc3C3CC3)C4)nc12 (stereo not given) | 2.67 | 0.57 | 0.26 | 0.64 | 75 (≈ 46.2 µg/mL) | 9 | 0.5 | 9 | 0.7 | 0.42 | 1990 | 4.5 | 
11 | O=C(O)c1ccc2nc(N3CCC(OCc4c(-c5ccccc5OC(F)(F)F)noc4C4CC4)CC3)sc2c1 | 4.57 |  | 1.2 |  | 70 (≈ 39.2 µg/mL) | 37 |  | 24 | 1 |  | 382 |  | 
12 | O=C(O)c1ccc2nc(N3CCCC(OCc4c(-c5ccccc5OC(F)(F)F)noc4C4CC4)CC3)sc2c1 (stereo not given) |  | 4.2 |  | 0.89 | 126 (≈ 72.3 µg/mL) |  | 0.75 |  |  | 6.6 |  |  | 
13 | O=C(O)c1ccc2nc(N3CCC(OCc4c(-c5c(F)cccc5F)noc4C4CC4)CC3)sc2c1 |  |  |  | 0.27 | 169 (≈ 86.5 µg/mL) |  | 0.52 |  |  | 88 |  |  | 
14 | O=C(O)c1ccc2nc(N3CC(OCc4c(-c5ccccc5OC(F)(F)F)noc4C4CC4)C3)sc2c1 |  | 1580 |  |  |  |  |  |  |  | 8400 |  |  | 
15 | O=C(O)c1ccc2nc(N3CC[C@@H](OCc4c(-c5c(Cl)cccc5Cl)noc4C4CC4)C3)sc2c1 |  | 3060 |  |  |  |  |  |  |  | 9200 |  |  | 
